Like-named read-outs stand apart in the source and are kept apart here. Marks after values point to notes of the source that are not given here. Blank lines part the entries; values can stand above or below the compound they belong to.
Assays:
[1] = type: in vivo, human; details: for Metabolic ratio of AUC0–inf, metabolite/belinostat / Metabolic ratio of Cmax, metabolite/belinostat: Cycle 1 Day −7, geometric mean (geometric SD)
[2] = Phase 1 safety: adverse events; type: in vivo, human
[3] = system: solid tumours or lymphomas; assay: Tumour response by RECIST 1.1; type: in vivo, human
Summary of the method: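 CT scans were done at baseline and every 2 cycles, with response per RECIST 1.1. Dosing was IV over 30 min on days 1–5 of 21-day cycles, at doses set by liver-function cohort and dose level, after a single 400 mg/m2 dose on Cycle 1 Day −7. Cohorts were defined by bilirubin and AST relative to ULN.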

[4] = cited from earlier work
[5] = cited from earlier work; remark: listed apart in the source
[6] = patients with hepatocellular carcinoma; cited from earlier work
[7] = combination with 13‐cis‐retinoic acid; cited from earlier work
[8] = mild liver dysfunction (n = 25)
[9] = severe liver dysfunction (n = 15)
[10] = Dose level 1, mild (n = 9), at least possibly related
[11] = Dose level 1, moderate (n = 6), at least possibly related
[12] = Dose level 1, normal (n = 14), at least possibly related
[13] = Dose level 1, severe (n = 9), at least possibly related
[14] = Dose level 2, mild (n = 14), at least possibly related
[15] = Dose level 2, moderate (n = 6), at least possibly related
[16] = Dose level 2, severe (n = 5), at least possibly related

Metabolic ratio of AUC0–inf, metabolite/belinostat [1, 8]: 21.8 (1.63) ^d
Metabolic ratio of Cmax, metabolite/belinostat [1, 8]: 3.57(1.47) ^c
Metabolic ratio of AUC0–inf, metabolite/belinostat ([1]; normal liver function (n = 14)): 18.7 (1.63)
Metabolic ratio of Cmax, metabolite/belinostat ([1]; normal liver function (n = 14)): 3.78 (1.47)
Metabolic ratio of AUC0–inf, metabolite/belinostat [1, 9]: 17.7 (1.91)
Metabolic ratio of Cmax, metabolite/belinostat [1, 9]: 2.85 (1.51)
SMILES: O=C(/C=C/c1cccc(S(=O)(=O)Nc2ccccc2)c1)NO[C@@H]1O[C@H](C(=O)O)[C@@H](O)[C@H](O)[C@H]1O [Belinostat glucuronide, belinostat glucuronide]

SMILES: O=C(/C=C/c1cccc(S(=O)(=O)Nc2ccccc2)c1)NO [Belinostat, belinostat]
Clearance as % of liver blood flow (extraction) ([1]; normal liver function, clearance 661 mL/min/m^2): 76%
Increase in half‐life from normal to severe ([1]; normal vs severe liver dysfunction cohort, not statistically significant): 33%
Patients with at least 1 grade ≥ 3 adverse event at least possibly related to study drug ([2]; All dose levels, all patients, n = 66): 14 (21.2) number (%) of patients
Patients with at least 1 grade ≥ 3 adverse event at least possibly related to study drug ([2]; All dose levels, mild dysfunction, n = 23): 4 (17.4) number (%) of patients
Patients with at least 1 grade ≥ 3 adverse event at least possibly related to study drug ([2]; All dose levels, moderate dysfunction, n = 12): 3 (25) number (%) of patients
Patients with at least 1 grade ≥ 3 adverse event at least possibly related to study drug ([2]; All dose levels, normal liver function, n = 14): 5 (35.7) number (%) of patients
Patients with at least 1 grade ≥ 3 adverse event at least possibly related to study drug ([2]; All dose levels, severe dysfunction, n = 17): 2 (11.8) number (%) of patients
Patients with at least 1 grade ≥ 3 adverse event at least possibly related to study drug ([2]; Dose level 1 (250 mg/m^2), severe dysfunction, n = 9): 1 (11.1) number (%) of patients
Patients with at least 1 grade ≥ 3 adverse event at least possibly related to study drug ([2]; Dose level 1 (500 mg/m^2), moderate dysfunction, n = 6): 1 (16.7) number (%) of patients
Patients with at least 1 grade ≥ 3 adverse event at least possibly related to study drug ([2]; Dose level 1 (750 mg/m^2), mild dysfunction, n = 9): 1 (11.1) number (%) of patients
Patients with at least 1 grade ≥ 3 adverse event at least possibly related to study drug ([2]; Dose level 1 (1000 mg/m^2), normal liver function, n = 14): 5 (35.7) number (%) of patients
Patients with at least 1 grade ≥ 3 adverse event at least possibly related to study drug ([2]; Dose level 1, all patients, n = 38): 8 (21.1) number (%) of patients
Anaemia, Grade 2 [2, 10]: 1 number of patients
Fatigue, Grade 2 [2, 10]: 1 number of patients
Fatigue, Grade 3 [2, 10]: 1 number of patients
Vomiting, Grade 2 [2, 10]: 1 number of patients
Anaemia, Grade 2 [2, 11]: 3 number of patients
Fatigue, Grade 2 [2, 11]: 1 number of patients
Lymphocyte count decreased, Grade 2 [2, 11]: 1 number of patients
Lymphocyte count decreased, Grade 3 [2, 11]: 1 number of patients
Anaemia, Grade 2 [2, 12]: 1 number of patients
Anaemia, Grade 3 [2, 12]: 1 number of patients
Fatigue, Grade 2 [2, 12]: 2 number of patients
Fatigue, Grade 3 [2, 12]: 1 number of patients
Lymphocyte count decreased, Grade 2 [2, 12]: 1 number of patients
Lymphocyte count decreased, Grade 3 [2, 12]: 3 number of patients
Nausea, Grade 2 [2, 12]: 3 number of patients
Vomiting, Grade 2 [2, 12]: 1 number of patients
Fatigue, Grade 2 [2, 13]: 1 number of patients
Vomiting, Grade 2 [2, 13]: 1 number of patients
Lung infection, Grade 5 ([2]; Dose level 1, severe (n = 9), possibly related): 1 number of patients
Patients with at least 1 grade ≥ 3 adverse event at least possibly related to study drug ([2]; Dose level 2 (350 mg/m^2), severe dysfunction, n = 8): 1 (12.5) number (%) of patients
Patients with at least 1 grade ≥ 3 adverse event at least possibly related to study drug ([2]; Dose level 2 (750 mg/m^2), moderate dysfunction, n = 6): 2 (33.3) number (%) of patients
Patients with at least 1 grade ≥ 3 adverse event at least possibly related to study drug ([2]; Dose level 2 (1000 mg/m^2), mild dysfunction, n = 14): 3 (21.4) number (%) of patients
Patients with at least 1 grade ≥ 3 adverse event at least possibly related to study drug ([2]; Dose level 2, all patients, n = 28): 6 (21.4) number (%) of patients
Anaemia, Grade 2 [2, 14]: 3 number of patients
Fatigue, Grade 2 [2, 14]: 2 number of patients
Fatigue, Grade 3 [2, 14]: 2 number of patients
Lymphocyte count decreased, Grade 2 [2, 14]: 4 number of patients
Nausea, Grade 2 [2, 14]: 3 number of patients
Vomiting, Grade 2 [2, 14]: 1 number of patients
Vomiting, Grade 3 [2, 14]: 1 number of patients
Anaemia, Grade 2 [2, 15]: 1 number of patients
Bilirubin increased, Grade 2 [2, 15]: 1 number of patients
Bilirubin increased, Grade 3 [2, 15]: 2 number of patients
Fatigue, Grade 2 [2, 15]: 1 number of patients
Fatigue, Grade 3 [2, 15]: 2 number of patients
Anaemia, Grade 2 [2, 16]: 1 number of patients
Lymphocyte count decreased, Grade 2 [2, 16]: 2 number of patients
Grade 2 or greater anaemia attributed to the study drug ([2]; all treated patients): 17.1%
Grade 2 or greater fatigue attributed to the study drug ([2]; all treated patients): 21.9%
Grade 2 or greater lymphopenia attributed to the study drug ([2]; all treated patients): 18.8%
Patients with grade ≥ 3 toxicity ([2]; mild cohort (4/23)): 17.4%
DLTs ([2]; mild cohort, DL 2 (1000 mg/m^2), 6 evaluable patients): no DLTs
Patients with grade ≥ 3 toxicity ([2]; moderate cohort (3/12)): 25%
DLTs ([2]; moderate cohort, DL 2 (750 mg/m^2), 3 evaluable patients): no DLTs
Patients with a grade ≥ 3 AE ([2]; normal cohort (5/14)): 35.7%
MTD ([2]; patients with mild dysfunction, same as recommended phase 2 dose): 1000 mg/m^2/day
DLTs ([2]; severe cohort, DL 1 (250 mg/m^2), 6 evaluable patients, grade 5 lung infection): 1
Complete or partial responses ([3]; any of the 4 cohorts): No complete or partial responses
Patients with stable disease ([3]; of 47 patients evaluable for response): 28%
Patients with stable disease ([3]; of 47 patients evaluable for response, after the first 2 cycles): 13 patients
Patients with stable disease ([3]; on DL 1): 11 patients
Patients with stable disease ([3]; on DL 2): 2 patients
Time on study treatment, median ([3]; patients with stable disease): 4 21‐day cycles
Time on study treatment, range ([3]; patients with stable disease): 2–12 cycles
% of dose by glucuronidation (UGT1A1 and UGT2B7), clinical mass balance [4]: 41.4%
% of dose by methylation, clinical mass balance [4]: 1.9%
Total administered belinostat excreted unchanged in the urine [4]: up to 2%
Patients who experienced DLT ([5]; at 1200 mg/m^2/day): 3 of 5
Recommended phase 2 dose ([5]; days 1–5 of a 21‐day cycle): 1000 mg/m^2/day
MTD (not reached at highest dose tested) [6]: ≥ 1400 mg/m^2/day
MTD (not reached) [7]: ≥ 2000 mg/m^2/day
